Assay results of several laboratories.
Compare with care: the assays were run in different laboratories.
Target: Tyrosine-protein kinase Mer (MERTK, Homo sapiens, UniProt Q12866)
One construct used (Q12866 21-999): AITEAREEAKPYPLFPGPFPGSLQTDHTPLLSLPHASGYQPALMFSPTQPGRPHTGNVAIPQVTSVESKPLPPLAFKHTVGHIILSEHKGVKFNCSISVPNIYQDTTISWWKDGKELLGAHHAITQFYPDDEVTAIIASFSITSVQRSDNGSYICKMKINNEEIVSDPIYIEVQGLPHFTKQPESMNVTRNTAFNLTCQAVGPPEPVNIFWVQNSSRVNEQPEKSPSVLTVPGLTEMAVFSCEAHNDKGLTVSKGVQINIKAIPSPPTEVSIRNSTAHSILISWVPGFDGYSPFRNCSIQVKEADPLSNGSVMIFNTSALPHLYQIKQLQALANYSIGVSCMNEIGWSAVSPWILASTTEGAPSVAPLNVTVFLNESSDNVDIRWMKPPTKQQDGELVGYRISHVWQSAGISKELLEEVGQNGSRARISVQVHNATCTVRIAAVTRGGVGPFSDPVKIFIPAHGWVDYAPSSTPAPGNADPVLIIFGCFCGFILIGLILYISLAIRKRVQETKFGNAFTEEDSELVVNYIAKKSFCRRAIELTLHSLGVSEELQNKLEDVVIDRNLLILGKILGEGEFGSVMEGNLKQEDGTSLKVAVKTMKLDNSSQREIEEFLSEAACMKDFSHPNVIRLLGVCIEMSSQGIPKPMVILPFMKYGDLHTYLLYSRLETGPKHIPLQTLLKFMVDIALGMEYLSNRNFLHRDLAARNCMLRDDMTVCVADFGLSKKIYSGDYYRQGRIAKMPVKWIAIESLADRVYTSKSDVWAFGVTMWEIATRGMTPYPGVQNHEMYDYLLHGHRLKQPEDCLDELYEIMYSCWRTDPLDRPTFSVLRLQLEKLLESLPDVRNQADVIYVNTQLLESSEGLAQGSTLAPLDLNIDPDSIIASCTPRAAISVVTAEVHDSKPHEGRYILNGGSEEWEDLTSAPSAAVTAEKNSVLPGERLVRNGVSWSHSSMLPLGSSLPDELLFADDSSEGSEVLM

| Structure (SMILES) | test | conditions | remaining binding [%] |
| --- | --- | --- | --- |
| O=C(NCCCN1CCOCC1)c1ccc(Nc2nccc(-c3cc4ccccc4s3)n2)cc1 | binding, competition with immobilised ligand | 1 µM | 45 |
| c1cnn2ncc(-c3ccnc(N4CCC45COC5)n3)c2c1 | binding | 1 µM | 87 |
| C=CC(=O)N1CCC(C(=O)NCC(=O)N2CCN(c3nc(-c4cnc(N)nc4C(F)F)nc(N4CCOCC4)n3)CC2)CC1 | binding, competition with immobilised ligand | 1 µM | 94 |
| CNC(=O)[C@@H]1CC[C@@H](n2c(-c3ccc4cnccc4c3)nc3ccc(C(=O)NCc4cccc(C(N)=O)c4)cc32)C1 | binding, competition with immobilised ligand | 1 µM | 100 |
| c1cncc(-c2cccc(Nc3nccc(NC4CCCCC4)n3)c2)c1 | binding, competition with immobilised ligand | 10 µM | 4.6 |
| COc1ccnn2ncc(-c3ccnc(N(C)C)n3)c12 | binding | 1 µM | 99 |
| O=C(NCC1CCOCC1)c1n[nH]cc1NC(=O)c1c(F)cccc1F | binding, competition with immobilised ligand | 1 µM | 98 |
| N[C@H]1CCN(c2nccc(-c3cnn4ncccc34)n2)C1 | binding | 1 µM | 100 |
| CS(=O)(=O)N1CCCC(NC(=O)[C@H](CCC2CCCCC2)NC(=O)c2ccc(CNc3ncnc4c3nnn4-c3ccccc3)cc2)C1 (stereo partly drawn) | cell-free assay, competition with immobilised ligand | 0.1 µM | 91 |
| C[C@@H](c1ccc(-n2cnc3c(N)ncnc32)cc1)N1CCc2nn(C)c(Cc3ccccc3)c2C1=O | binding, competition with immobilised ligand | 0.1 µM | 100 |
| CCC(=O)N[C@H]1CC[C@@H](C(=O)N(C)c2ccc(-c3nc4ccccc4o3)cc2)C1 | cell-free assay, competition with immobilised ligand | 1 µM | 100 |
| O=C(c1ccc(Nc2ncc(Cl)c(-c3ccc(Cl)s3)n2)cc1)N1CCC(N2CCCC2)CC1 | binding, competition with immobilised ligand | 1 µM | 4.3 |
| F[C@@H]1CCN(c2nccc(-c3cnn4ncccc34)n2)C1 | binding | 1 µM | 100 |
| C[C@@]1(Cc2ccc(C#N)cc2)C(=O)N(c2cc(Cl)cc(Cl)c2)c2ncc(C(=O)NC3(c4nc(C5CCC5)no4)CC3)n21 | cell-free assay, competition with immobilised ligand | 1 µM | 100 |
| C[C@H]1CCN(c2nccc(-c3cnn4ncccc34)n2)C1 | binding | 1 µM | 94 |
| FC(F)(F)c1ccc2c(c1)nc(-c1cccnc1)n2C1CC1 | cell-free assay, competition with immobilised ligand | 1 µM | 79 |
| Cc1cnc(Nc2ccc(C(=O)N3CCC(N4CCCC4)CC3)cc2)nc1-c1cc2ccccc2s1 | binding, competition with immobilised ligand | 1 µM | 0.7 |
| CN(C)c1ncnc(-c2ccc3nc(Nc4cc(CN5CCN(C(=O)CC(F)(F)F)CC5)ccn4)[nH]c3c2)c1Cl | cell-free assay, competition with immobilised ligand | 1 µM | 87 |
| Cc1cnn2ncc(-c3ccnc(N(C)C)n3)c2c1 | binding | 1 µM | 100 |
| CCCOc1ccc([C@@H]2[C@@H](C(=O)O)[C@H](c3ccc4c(c3)OCO4)CN2CC(=O)Nc2c(CC)cccc2CC)cc1 | cell-free assay, competition with immobilised ligand | 1 µM | 97 |
| CCN1CCN(Cc2ccc(C(=O)Nc3ccc(C)c(Oc4ccc5c(c4)CC(=O)N5)c3)cc2C(F)(F)F)CC1 | binding, competition with immobilised ligand | 1 µM | 100 |
